Test results published in ChEMBL document CHEMBL5260843 (J Med Chem, 2019).
Active and inactive are the calls of the source. The calls are words filed in the database; no cut-off is given here.

Legend:
KYSE-70 cell line [1] = test: Inhibition of cullin3 neddylation in human KYSE-70 cells incubated for 24 hrs by Western blot analysis; format: cell-based; settings: dose 0.3-10 µM
Procedure, shortened: (§1)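 Cells in 6-well plates were exposed to compound for 24 h. MGC-803 were grown in DMEM and KYSE70 in RPMI 1640, both with 10% FBS at 37 °C and 5% CO2. Lysates were made in RIPA with protease inhibitors and quantified by BCA. 30 μg protein was run on 8% SDS-PAGE and blotted to nitrocellulose. Primary antibodies were applied overnight at 4 °C, then HRP secondaries, with ECL and film detection. GAPDH was the loading control. Run three times.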

[2] = test system: Epidermal growth factor receptor (Homo sapiens), P00533 [L858R]; test: Inhibition of human EGFR L858R mutant (669 to 1210 residues) expressed in Sf21 insect cells using 5-FAM-EEPLYWSFPAKKK-CONH2 as substrate at 10 uM incubated for 30 mins relative to control
KYSE-70 [3] = test: Upregulation of NRF2 protein expression in human KYSE-70 cells incubated for 24 hrs by Western blot analysis; format: functional, cell-based; settings: dose 0.3-10 µM
Procedure, shortened: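 Cells were grown at 37 °C in 5% CO2 with 10% FBS, MGC-803 in DMEM and KYSE70 in RPMI 1640. They were exposed to the indicated compound concentrations for 24 h, then lysed in RIPA with protease inhibitors and quantified by BCA. 30 μg of protein was run on 8% SDS-PAGE and blotted to nitrocellulose. Primary antibody was applied overnight at 4 °C, with HRP secondary and ECL film detection. GAPDH served as the loading control; the experiment was done three times.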

MGC-803 [4] = test: Induction of p27 accumulation in human MGC-803 cells incubated for 24 hrs by Western blot analysis; format: functional, cell-based; settings: dose 1-10 µM; procedure, shortened: as §1
Cullin-5 (Homo sapiens) [5] = target: T1, Cullin-5 (Homo sapiens) (UniProt Q93034); test: Inhibition of cullin5 neddylation in human KYSE-70 cells at 0.3 to 10 uM incubated for 24 hrs by Western blot analysis; format: cell-based; settings: KYSE-70 cell line, dose 0.3-10 µM; procedure, shortened: as §1
T1 sequence (whole entry): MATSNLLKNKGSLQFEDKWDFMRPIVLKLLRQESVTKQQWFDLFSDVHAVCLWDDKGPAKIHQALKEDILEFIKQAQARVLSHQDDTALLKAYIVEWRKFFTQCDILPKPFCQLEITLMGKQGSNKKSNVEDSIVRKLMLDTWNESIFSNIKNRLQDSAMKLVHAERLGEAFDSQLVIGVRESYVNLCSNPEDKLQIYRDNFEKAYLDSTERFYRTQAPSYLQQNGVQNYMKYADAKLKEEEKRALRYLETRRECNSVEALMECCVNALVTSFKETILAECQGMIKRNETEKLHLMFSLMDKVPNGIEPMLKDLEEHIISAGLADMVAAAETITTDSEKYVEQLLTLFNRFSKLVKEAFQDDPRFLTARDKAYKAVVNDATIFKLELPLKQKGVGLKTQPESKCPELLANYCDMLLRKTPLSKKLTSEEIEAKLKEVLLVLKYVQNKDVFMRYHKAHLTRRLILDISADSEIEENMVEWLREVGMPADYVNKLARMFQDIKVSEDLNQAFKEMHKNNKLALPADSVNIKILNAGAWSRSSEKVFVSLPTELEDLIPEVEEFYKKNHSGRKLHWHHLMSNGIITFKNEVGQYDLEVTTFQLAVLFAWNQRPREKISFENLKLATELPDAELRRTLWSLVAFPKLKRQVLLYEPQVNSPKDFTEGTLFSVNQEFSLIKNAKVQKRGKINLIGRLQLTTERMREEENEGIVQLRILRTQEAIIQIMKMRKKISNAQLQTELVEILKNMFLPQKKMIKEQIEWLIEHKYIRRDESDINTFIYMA

[6] = Metabolic stability in dog liver microsomes assessed as half life; format: ADME, Canis lupus familiaris, Microsome
[7] = Metabolic stability in dog liver microsomes assessed as intrinsic clearance; format: ADME, Canis lupus familiaris, Microsome; settings: read-out: CLH
MGC-803 [8] = test: Induction of ROS generation in human MGC-803 cells at 0.3 uM incubated for 24 hrs by DCFH-DA staining based flow cytometry analysis (reference value: 2.2%); format: functional
[9] = Metabolic stability in human liver microsomes assessed as half life; format: ADME, Microsome
MGC-803 [10] = test: Inhibition of cullin2 neddylation in UBC/DCN1 overactivated human MGC-803 cells at 0.3 to 10 uM incubated for 24 hrs by Western blot analysis; format: cell-based; settings: dose 0.3-10 µM; procedure, shortened: as §1
[11] = target: Tyrosine-protein kinase BTK (Homo sapiens) (UniProt Q06187); test: Inhibition of N-terminal GST-tagged full length human BTK (2 to 659 residues) expressed in Sf21 insect cells using 5-FAM-EAIYAAPFAKKK as substrate at 10 uM incubated for 60 mins relative to control
Procedure, shortened: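 Mobility-shift kinase assay with BTK at 5 nM, 3 μM 5-FAM peptide and 90 μM ATP. Buffer was 50 mM HEPES pH 7.5, 0.0015% Brij-35, 10 mM MgCl2 and 2 mM DTT. Reactions ran 60 min at 28 °C and were stopped with EDTA. Substrate conversion was read on Caliper and converted to % inhibition.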

Cullin-4A (Homo sapiens) = Cullin-4A (Homo sapiens) (UniProt Q13619); test: Inhibition of cullin4A neddylation in UBC/DCN1 overactivated human MGC-803 cells at 0.3 to 10 uM incubated for 24 hrs by Western blot analysis; format: cell-based; settings: dose 0.3-10 µM; procedure, shortened: as §1
Cullin-4B (Homo sapiens) = Cullin-4B (Homo sapiens) (UniProt Q13620); test: Inhibition of cullin4B neddylation in human KYSE-70 cells at 0.3 to 10 uM incubated for 24 hrs by Western blot analysis; format: cell-based; settings: KYSE-70 cell line, dose 0.3-10 µM; procedure, shortened: as §1
[12] = target: CDK4/Cyclin D3 (Homo sapiens) (UniProt P11802+P30281); test: Inhibition of full length human CDK4/N-terminal GST fused human cyclinD3 expressed in baculovirus expression system using 5-FAMIPTSPITTTYFFFKKK-COOH as substrate at 10 uM incubated for 60 mins in presence of ATP relative to control
Procedure, shortened: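 CDK/cyclin complexes were assayed with 3 μM 5-FAM peptide substrate. ATP was 20 μM for CDK1, 30 μM for CDK2, 280 μM for CDK4, 800 μM for CDK6 and 10 μM for CDK9. Buffer was 50 mM HEPES pH 7.5, 0.0015% Brij-35, 10 mM MgCl2 and 2 mM DTT. Reactions ran 60 min at 28 °C and were stopped with EDTA. Caliper conversion values were converted to % inhibition.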

KYSE-70 cell line [13] = test: Inhibition of cullin2 neddylation in human KYSE-70 cells at 0.3 to 10 uM incubated for 24 hrs by Western blot analysis; format: cell-based; settings: dose 0.3-10 µM; procedure, shortened: as §1
KYSE-70 [14] = test: Induction of p21 accumulation in human KYSE-70 cells incubated for 24 hrs by Western blot analysis; format: functional, cell-based; settings: dose 0.3-10 µM; procedure, shortened: as §1
Cullin-5 (Homo sapiens) [15] = target: T1, Cullin-5 (Homo sapiens); test: Inhibition of cullin5 neddylation in UBC/DCN1 overactivated human MGC-803 cells at 0.3 to 10 uM incubated for 24 hrs by Western blot analysis; format: cell-based; settings: dose 0.3-10 µM; procedure, shortened: as §1
[16] = Metabolic stability in human liver microsomes assessed as intrinsic clearance; format: ADME, Microsome; settings: read-out: CLH

Chain of Cullin-4B (Homo sapiens) (Q13620 whole entry, the tested form may be a part): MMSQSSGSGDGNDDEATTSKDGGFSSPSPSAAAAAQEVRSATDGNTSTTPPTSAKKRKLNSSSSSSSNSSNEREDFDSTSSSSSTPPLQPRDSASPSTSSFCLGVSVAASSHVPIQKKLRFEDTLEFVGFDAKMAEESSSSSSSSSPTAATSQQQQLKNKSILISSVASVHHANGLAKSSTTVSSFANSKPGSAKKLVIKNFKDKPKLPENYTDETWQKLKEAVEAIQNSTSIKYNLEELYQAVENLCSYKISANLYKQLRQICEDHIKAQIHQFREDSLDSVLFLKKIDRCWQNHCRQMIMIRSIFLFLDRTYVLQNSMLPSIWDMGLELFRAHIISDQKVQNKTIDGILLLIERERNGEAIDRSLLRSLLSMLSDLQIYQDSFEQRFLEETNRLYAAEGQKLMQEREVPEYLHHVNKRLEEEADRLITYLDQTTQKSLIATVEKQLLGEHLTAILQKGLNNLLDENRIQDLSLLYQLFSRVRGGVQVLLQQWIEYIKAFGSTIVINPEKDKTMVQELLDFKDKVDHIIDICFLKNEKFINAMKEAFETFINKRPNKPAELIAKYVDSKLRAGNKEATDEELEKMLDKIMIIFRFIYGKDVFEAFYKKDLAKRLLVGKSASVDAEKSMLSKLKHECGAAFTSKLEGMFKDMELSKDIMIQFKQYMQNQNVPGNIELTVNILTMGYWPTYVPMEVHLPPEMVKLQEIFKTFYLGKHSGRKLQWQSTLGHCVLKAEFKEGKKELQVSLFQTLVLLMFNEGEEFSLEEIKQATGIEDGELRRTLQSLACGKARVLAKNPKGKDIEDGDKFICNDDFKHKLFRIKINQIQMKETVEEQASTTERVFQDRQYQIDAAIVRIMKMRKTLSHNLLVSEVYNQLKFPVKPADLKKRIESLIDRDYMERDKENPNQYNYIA
Chain of Epidermal growth factor receptor (Homo sapiens), P00533 [L858R] (P00533 whole entry L858R, the tested form may be a part): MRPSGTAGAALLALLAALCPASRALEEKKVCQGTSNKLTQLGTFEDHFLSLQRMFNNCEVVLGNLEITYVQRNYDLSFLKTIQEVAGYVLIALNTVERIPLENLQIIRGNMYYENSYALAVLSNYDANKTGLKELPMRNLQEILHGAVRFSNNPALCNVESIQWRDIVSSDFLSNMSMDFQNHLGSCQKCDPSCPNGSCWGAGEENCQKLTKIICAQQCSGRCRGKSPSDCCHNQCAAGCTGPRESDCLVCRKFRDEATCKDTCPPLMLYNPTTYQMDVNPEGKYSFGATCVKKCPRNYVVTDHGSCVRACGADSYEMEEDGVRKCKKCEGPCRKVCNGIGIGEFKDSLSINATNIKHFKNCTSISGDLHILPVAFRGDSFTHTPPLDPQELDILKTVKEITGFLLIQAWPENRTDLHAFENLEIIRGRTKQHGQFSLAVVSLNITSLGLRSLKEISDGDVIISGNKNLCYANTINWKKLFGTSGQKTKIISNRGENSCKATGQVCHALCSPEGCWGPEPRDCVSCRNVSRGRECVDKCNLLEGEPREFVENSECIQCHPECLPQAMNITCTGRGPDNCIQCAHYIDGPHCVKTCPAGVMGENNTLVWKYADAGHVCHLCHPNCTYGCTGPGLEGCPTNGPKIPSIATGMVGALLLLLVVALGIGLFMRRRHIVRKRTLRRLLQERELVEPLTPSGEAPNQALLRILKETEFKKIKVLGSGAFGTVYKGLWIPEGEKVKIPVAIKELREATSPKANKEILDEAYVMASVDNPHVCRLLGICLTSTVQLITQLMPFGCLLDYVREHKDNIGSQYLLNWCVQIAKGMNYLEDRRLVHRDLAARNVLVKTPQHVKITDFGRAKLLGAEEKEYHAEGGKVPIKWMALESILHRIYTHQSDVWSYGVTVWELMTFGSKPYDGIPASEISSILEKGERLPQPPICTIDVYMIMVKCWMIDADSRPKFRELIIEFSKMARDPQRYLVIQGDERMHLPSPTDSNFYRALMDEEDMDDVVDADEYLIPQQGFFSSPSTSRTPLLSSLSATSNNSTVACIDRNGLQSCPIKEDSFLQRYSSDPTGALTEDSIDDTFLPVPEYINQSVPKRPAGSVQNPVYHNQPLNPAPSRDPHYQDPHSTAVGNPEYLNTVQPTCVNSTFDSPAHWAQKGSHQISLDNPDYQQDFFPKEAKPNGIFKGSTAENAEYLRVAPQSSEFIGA
Chain of Tyrosine-protein kinase BTK (Homo sapiens) (Q06187 whole entry, the tested form may be a part): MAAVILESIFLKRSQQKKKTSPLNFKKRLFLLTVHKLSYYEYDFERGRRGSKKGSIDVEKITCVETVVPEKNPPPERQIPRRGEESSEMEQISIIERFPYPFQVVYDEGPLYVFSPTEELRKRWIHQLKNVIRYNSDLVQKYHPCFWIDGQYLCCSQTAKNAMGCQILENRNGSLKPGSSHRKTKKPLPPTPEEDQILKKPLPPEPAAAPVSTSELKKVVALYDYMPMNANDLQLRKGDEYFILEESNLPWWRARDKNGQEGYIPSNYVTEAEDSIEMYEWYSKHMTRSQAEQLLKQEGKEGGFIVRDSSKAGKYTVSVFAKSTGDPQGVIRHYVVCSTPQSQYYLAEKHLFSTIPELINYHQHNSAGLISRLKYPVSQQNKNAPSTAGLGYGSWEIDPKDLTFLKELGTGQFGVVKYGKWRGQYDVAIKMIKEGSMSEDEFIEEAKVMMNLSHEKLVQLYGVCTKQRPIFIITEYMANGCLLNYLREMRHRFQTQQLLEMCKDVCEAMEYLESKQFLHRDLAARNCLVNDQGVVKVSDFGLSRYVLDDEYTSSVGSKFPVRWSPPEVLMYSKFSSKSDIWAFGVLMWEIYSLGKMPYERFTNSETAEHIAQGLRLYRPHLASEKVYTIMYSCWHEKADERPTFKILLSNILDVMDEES
Chain of Cullin-4A (Homo sapiens) (Q13619 whole entry): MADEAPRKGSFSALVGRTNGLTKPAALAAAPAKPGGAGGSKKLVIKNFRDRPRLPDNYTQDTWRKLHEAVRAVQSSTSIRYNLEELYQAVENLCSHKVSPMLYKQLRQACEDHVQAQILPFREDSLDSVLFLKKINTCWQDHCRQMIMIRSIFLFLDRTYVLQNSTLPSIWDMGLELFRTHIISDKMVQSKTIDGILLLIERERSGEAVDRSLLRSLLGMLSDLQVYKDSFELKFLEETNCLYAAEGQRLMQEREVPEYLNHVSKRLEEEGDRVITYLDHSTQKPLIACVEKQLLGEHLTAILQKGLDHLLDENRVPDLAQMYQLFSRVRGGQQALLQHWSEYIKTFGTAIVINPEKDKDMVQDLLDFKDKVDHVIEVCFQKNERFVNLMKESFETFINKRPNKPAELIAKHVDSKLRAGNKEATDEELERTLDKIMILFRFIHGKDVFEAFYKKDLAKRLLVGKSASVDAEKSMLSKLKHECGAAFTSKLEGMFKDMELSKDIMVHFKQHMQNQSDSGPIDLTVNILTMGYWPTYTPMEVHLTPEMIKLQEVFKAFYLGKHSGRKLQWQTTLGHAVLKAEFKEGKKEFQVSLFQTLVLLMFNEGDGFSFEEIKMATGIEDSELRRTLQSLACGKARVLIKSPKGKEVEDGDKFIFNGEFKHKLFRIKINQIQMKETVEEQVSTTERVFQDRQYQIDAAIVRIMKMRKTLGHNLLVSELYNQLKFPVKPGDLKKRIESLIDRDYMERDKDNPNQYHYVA

inhibition [2]: -0.6% | inhibition (Cullin-5 (Homo sapiens) [5]): inactive | half-life [6]: < 5 min | CLint scaled [7]: 691 mL/min/kg | half-life [9]: < 5 min | inhibition [11]: 13.6% | inhibition (Cullin-4A (Homo sapiens)): inactive | inhibition (Cullin-4B (Homo sapiens)): inactive | inhibition [12]: 4.8% | inhibition (Cullin-5 (Homo sapiens) [15]): inactive | CLint scaled [16]: > 348 mL/min/kg
SMILES: Cc1cc(Sc2nnnn2CCN(C)C)n2nc(SCc3ccc(Cl)cc3)nc2n1.Cl
inhibition (KYSE-70 cell line [1]): Dose-Dependent Effect | Activity (KYSE-70 [3]): Dose-Dependent Effect | Activity (MGC-803 [4]): Dose-Dependent Effect | Activity (MGC-803 [8]): 2.8% | inhibition (MGC-803 [10]): inactive | inhibition (KYSE-70 cell line [13]): inactive | Activity (KYSE-70 [14]): Dose-Dependent Effect
